ChEMBL document CHEMBL1165945, “Study of benzo[a]phenazine 7,12-dioxide as selective hypoxic cytotoxin-scaffold. Identification of aerobic-antitumoral activity through DNA fragmentation” (Bioorg Med Chem, 2010)
Activity calls are given as the source filed them. No cut-off for these calls is given here.

Key:
Calf thymus DNA [1] = assay: Binding affinity to calf thymus DNA assessed as ratio of final absorbance area to the absorbance at 100 uM after 24 hrs by UV spectrophotometer analysis relative to control; format: nucleic-acid assay; details: Bos taurus
Summary of the method: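 Calf thymus DNA was stirred 24 h at 4 °C in 10 mM Tris–HCl pH 7.4, then diluted. Compound at 10^-4 M (≤5% solvent) was diluted in water to 2 × 10^-5 M. This was mixed 1:1 by volume with the DNA solution and rotated 24 h. UV spectra were taken at 20 °C. The ratio is the area of a 20 nm band centred on λmax at 24 h over that at 0 h (a24/a0).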

Caco-2 = assay: Cytotoxicity against human Caco-2 cells assessed as induction of DNA fragmentation under oxic condition at 10 uM after 24 hrs using ethidium bromide staining by agarose gel electrophoresis; format: functional, cell-based
Summary of the method: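 Caco-2 cells were seeded at 2 × 10^6 cells/well in 100-mm plates and exposed for 24 h under oxic conditions. Chromosomal DNA was then isolated and run on a 1% agarose gel with ethidium bromide staining to visualise fragmentation. The assay was repeated on four separate occasions.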

[2] = Cytotoxicity against chinese hamster V79 cells assessed as survival fraction under normoxic condition at 20 uM after 7 days by crystal violet staining relative to control; format: cell-based, Cricetulus griseus; details: read-out: Activity
Summary of the method: (§1)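 V79 suspension cultures were set at 2 × 10^4 cells/mL in EMEM with 10% FBS and 10 mM HEPES, under aerobic or hypoxic gassing. Compound at 20 µM was added 30 min after gassing began, in duplicate flasks, with a DMSO negative control. After 2 h the cells were replated (10^2–10^3 cells) for 7 days at 37 °C. Colonies of >64 cells were counted after crystal violet staining. SF = PEtreated/PEcontrol × 100; values are means of two experiments.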

[3] = Cytotoxicity against chinese hamster V79 cells assessed as survival fraction under hypoxic condition at 20 uM after 7 days by crystal violet staining relative to control; format: cell-based, Cricetulus griseus; details: read-out: Activity; summary of the method: as §1
Calf thymus DNA [4] = assay: Binding affinity to calf thymus DNA assessed as change in melting temperature by UV spectrophotometer analysis; format: nucleic-acid assay; details: Bos taurus
Summary of the method: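 Calf thymus DNA in 10 mM Tris–HCl pH 7.4 was mixed with compound at a 1:1 DNA:BPDO ratio. Thermal denaturation was followed as the change in absorbance at 260 nm with temperature, in a 1-cm cell.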

Structure (SMILES)	Ratio (Calf thymus DNA [1])	viability at 168 h, 20 µM [2]	viability at 168 h, 20 µM [3]	other results
O=C1c2c(O)ccc(O)c2C(=O)c2c(NCCNCCO)ccc(NCCNCCO)c21	0			
CC[n+]1c(-c2ccccc2)c2cc(N)ccc2c2ccc(N)cc21	0.5			
COc1cc(NS(C)(=O)=O)ccc1Nc1c2ccccc2nc2ccccc12	0.3			
CN[C@@H]1C[C@H]2O[C@@](C)([C@@H]1OC)n1c3ccccc3c3c4c(c5c6ccccc6n2c5c31)C(=O)NC4				Activity (Caco-2): Active
COc1ccc2c(c1)[n+]([O-])c1c3ccccc3ccc1[n+]2[O-]	1	88%	44%	
CCOc1ccc(-c2nc3cc(-c4nc5cc(N6CCN(C)CC6)ccc5[nH]4)ccc3[nH]2)cc1	0.57			
[O-][n+]1c2ccccc2[n+]([O-])c2c3ccccc3ccc21	1	40%	45%	
[O-][n+]1c2ccccc2[n+]([O-])c2c3ccccc3c(O)cc21	0	100%	93%	
Nc1ccc2cc3ccc(N)cc3nc2c1				ΔTm (Calf thymus DNA [4]): 12 °C
